In ChEMBL document CHEMBL1132147, “2-(2-Phenylcyclopropyl)imidazolines: reversed enantioselective interaction at I(1) and I(2) imidazoline receptors” (J Med Chem, 1999):

How the values were obtained:
[1] = target: T1, Adrenergic receptor alpha-2 (Rattus norvegicus, UniProt P22086+P19328+P22909); experiment: Displacement of [3H]-clonidine from Alpha-2 adrenergic receptor of rat cortex membranes; type: cell membranes, Membrane
T1 sequence (P22086 whole entry): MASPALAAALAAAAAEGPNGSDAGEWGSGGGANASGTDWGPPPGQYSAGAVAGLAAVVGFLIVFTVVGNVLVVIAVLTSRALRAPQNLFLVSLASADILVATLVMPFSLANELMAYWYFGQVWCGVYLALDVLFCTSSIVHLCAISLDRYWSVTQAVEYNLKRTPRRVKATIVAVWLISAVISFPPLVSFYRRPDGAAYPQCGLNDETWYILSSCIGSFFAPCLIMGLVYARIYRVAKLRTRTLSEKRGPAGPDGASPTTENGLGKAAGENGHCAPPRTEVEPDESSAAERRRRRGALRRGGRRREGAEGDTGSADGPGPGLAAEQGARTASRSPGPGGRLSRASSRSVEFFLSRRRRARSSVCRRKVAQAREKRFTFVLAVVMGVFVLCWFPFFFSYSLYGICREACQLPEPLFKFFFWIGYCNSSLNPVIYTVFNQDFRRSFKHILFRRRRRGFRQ
T1 sequence (P19328 whole entry): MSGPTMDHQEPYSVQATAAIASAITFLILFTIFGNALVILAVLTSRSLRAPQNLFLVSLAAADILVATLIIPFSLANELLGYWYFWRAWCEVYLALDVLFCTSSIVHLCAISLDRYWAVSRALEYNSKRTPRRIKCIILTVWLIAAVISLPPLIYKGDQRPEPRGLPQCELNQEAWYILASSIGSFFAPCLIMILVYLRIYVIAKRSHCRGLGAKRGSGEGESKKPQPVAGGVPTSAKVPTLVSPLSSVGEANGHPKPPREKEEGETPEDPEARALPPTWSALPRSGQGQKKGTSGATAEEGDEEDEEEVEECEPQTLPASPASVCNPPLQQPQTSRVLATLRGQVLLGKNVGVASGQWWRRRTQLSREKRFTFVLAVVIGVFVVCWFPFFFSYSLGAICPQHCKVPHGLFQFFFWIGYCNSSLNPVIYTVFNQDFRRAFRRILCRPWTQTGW
T1 sequence (P22909 whole entry): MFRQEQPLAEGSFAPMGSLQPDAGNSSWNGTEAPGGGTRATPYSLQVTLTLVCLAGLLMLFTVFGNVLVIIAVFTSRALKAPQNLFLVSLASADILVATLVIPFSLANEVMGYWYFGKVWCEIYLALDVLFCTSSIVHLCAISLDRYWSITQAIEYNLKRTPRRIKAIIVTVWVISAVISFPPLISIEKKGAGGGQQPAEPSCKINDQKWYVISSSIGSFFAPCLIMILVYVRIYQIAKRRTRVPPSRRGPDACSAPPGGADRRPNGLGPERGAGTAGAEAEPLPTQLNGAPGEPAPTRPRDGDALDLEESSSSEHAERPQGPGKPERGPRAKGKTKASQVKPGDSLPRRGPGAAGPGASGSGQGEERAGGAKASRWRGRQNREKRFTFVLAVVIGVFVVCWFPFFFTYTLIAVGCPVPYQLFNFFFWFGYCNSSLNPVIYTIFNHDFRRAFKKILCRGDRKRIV
Method in brief: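 Competition binding using hydrogen oxalate salts of the compounds: [3H]clonidine on rat cortex membranes (α2) or [3H]idazoxan on rabbit kidney membranes (I2). IC50 by nonlinear regression of displacement data, converted to Ki by Cheng–Prusoff and given as pKi ± SEM.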

[2] = Displacement of [3H]idazoxan from imidazoline receptor I-2 of rabbit kidney membranes
[3] = Relative binding to I2 and I1 imidazoline receptors […]
[4] = Relative binding to I2 imidazoline and alpha-2 adrenergic receptors […]
[5] = target: Nischarin (Rattus norvegicus); experiment: Displacement of [125I]p-iodoclonidine from imidazoline receptor I-1 of PC12 cell membranes

Ki [5] [nM] | SMILES | Log Ki [1] | Log Ki [2] | Ratio [3] | Ratio [4]
– | c1ccc([C@@H]2C[C@H]2C2=NCCN2)cc1 | -6.92 | -8.22 | – | –
– | c1ccc([C@H]2C[C@@H]2C2=NCCN2)cc1 | -6.62 | -6.91 | – | –
– | c1ccc(C2CC2C2=NCCN2)cc1 (racemic) | -6.4 | -7.64 | – | –
– | c1ccc(C2CC2C2=NCCN2)cc1 (stereo in doubt; 4a(+/-)) [listing 1 of 2 here] | -4.53 | -6.05 | – | –
– | c1ccc(C2CC2C2=NCCN2)cc1 (stereo in doubt; 4a(+/-)) [listing 2 of 2 here] | – | – | 7 | 33
19.1 | C(=C\c1ccccc1)/C1=NCCN1 [TRACIZOLINE] | -4.85 | -8.72 | 10 | 7410
